Source: ChEMBL document CHEMBL4513216, “Probing the Open Global Health Chemical Diversity Library for Multistage-Active Starting Points for Next-Generation Antimalarials” (ACS Infect Dis, 2020)

experiment: Toxicity liver stage against HepG2, at 10uM; type: cell-based; set-up: test concentration 10 uM, cell line HepG2-A16-CD81EGFP; settings: human, HepG2-A16-CD81EGFP cells; read-out: INHIBITION
Procedure, shortened: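 Uninfected HepG2-A16-CD81EGFP cells, 3 × 10^3 per well, 1536-well, plated on prespotted compound at 10 μM final, parasite-free screening media added to match infected plates; puromycin 10 μM positive, DMSO 0.5% negative; run in parallel with 48 h PbLuc assay at 37 °C, 5% CO2; viability by CellTiter-Glo luminescence, normalized to controls.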

Row | Compound | cytotoxicity at 10 µM
1 | C1CCC(CSc2nnnn2C2CC2)OC1 (stereo not given) | 5.29%
2 | O=C(NCc1ccccc1-n1cccn1)N1CCN2CCCCC2C1 (stereo not given) | -1.2%
3 | COc1cc(OC)cc(C(=O)NCCCNc2ncccn2)c1 | -11.1%
4 | CC(C)[C@H](NS(C)(=O)=O)C(=O)NCc1cc(-c2ccco2)nn1C | -10.5%
5 | Cc1cnn(CC2CCCN2Cc2noc(CC(C)C)n2)c1 (stereo not given) | -5.04%
6 | O=S(=O)(NCCc1nnc2ccccn12)c1cccnc1 | 1.9%
7 | O=C(O)c1cn(-c2ccccn2)c(=O)c2ccccc12 | 0.847%
8 | O=C(N[C@@H]1CN(Cc2ccc(F)c(F)c2)C[C@H]1O)c1cscn1 | -3.78%
9 | O=C(NCCSC1CCCC1)c1ccc(F)cc1F | -3.16%
10 | CC(NC(=O)NCCCOC1CCCCC1)c1nncn1C (stereo not given) | -7.47%
11 | COCCN1CC[C@@H]2CN(Cc3cccnc3OC)C[C@@H]2C1 | 13.6%
12 | CCN(CC)CCNC(=O)CCc1c(C)nn(-c2ccccc2Cl)c1C | -0.61%
13 | O=C(CCc1ccccc1)N1C[C@@H]2CN(Cc3ccoc3)CCO[C@@H]2C1 | -77.8%
14 | CCc1ncnc2c1CCN(Cc1ccccn1)CC2 | 1.39%
15 | O=C(CCCN1C(=O)CCC1=O)NCC1(c2ccccc2)CCC1 | -17.1%
16 | Cn1ccnc1-c1ccccc1C(=O)N1CCc2c(nc(N)[nH]c2=O)C1 | -5.3%
17 | COc1ccc2c(ccn2CC(=O)N2CCCC2Cn2cccn2)c1 (stereo not given) | -0.429%
18 | Cc1noc([C@@H]2C[C@H]3CN(Cc4ccc5c(c4)OCO5)C[C@H]3O2)n1 | -113%
19 | Cc1ccc(CN2CCOC3(COCCN(C(C)C)C3)C2)o1 (stereo not given) | -107%
20 | CSCC[C@@H]1CN2CCC[C@H]2CN1Cc1coc2ccc(Cl)cc2c1=O | 0.11%
21 | O=C(c1cscn1)N1CC[C@H]2C[C@H](c3nnc(C4CC4)o3)O[C@@H]2C1 | -111%
22 | COCCCNCc1cc(O)c2cc(C)cc(C)c2n1 | -6.31%
23 | CN(Cc1nnc(C2CC2)n1C)C(=O)c1ccnc(OC2CCC2)c1 | -1.01%

Row | Compound | cytotoxicity at 10 µM
24 | O=C(c1ccc(Cn2ccccc2=O)o1)N1CCSCC1 | -14.8%
25 | Cc1ccc(C2CSCCN2C(=O)c2cccs2)o1 (stereo not given) | 3.82%
26 | O=C(NCc1nn(-c2ccccc2)c2c1CCC2)N1CCCC(O)C1 (stereo not given) | -10.2%
27 | Cc1nccn1-c1ccc(=O)n(CCNC(=O)c2c(F)cccc2Cl)n1 | -9.98%
28 | CN(C)c1cc(N2CCN(c3ccccn3)CC2)ncn1 | -2.71%
29 | Cn1ccnc1C(=O)N1CCC2(CC1)CC(Oc1cccnc1)CO2 (stereo not given) | 3.04%
30 | COC(=O)CC1CCCCN1CC(=O)Nc1cc(F)ccc1F (stereo not given) | 6.55%
31 | CC(=O)N[C@@H](CC(C)C)C(=O)N1CCC(n2cc(CC(C)C)nn2)CC1 | -10.8%
32 | O=C1COc2cc(C(=O)NS(=O)(=O)c3ccc(F)cc3)ccc2N1 | -8.47%
33 | O=C(NCc1cc2ccccc2s1)c1cc(CN2CCCC(O)C2)on1 (stereo not given) | -40%
34 | O=C(c1cnccn1)N1CCC2(CCN(Cc3ccsc3)C2)CC1 | -3.33%
35 | O=C(COC1CCCC1)NCCc1noc(-c2ccccn2)n1 | 3.41%
36 | COc1ccc(-c2noc(C(N)CCSC)n2)cc1 (stereo not given) | -7.27%
37 | CCN(CC)S(=O)(=O)c1ccc2c(c1)N(Cc1ccncc1)C(=O)CS2 | -5.62%
38 | c1cncc(OCC2CC3(CCN(CC4CC4)CC3)CO2)c1 (stereo not given) | 4.95%
39 | Cn1nnc2c1C(COCc1ccccn1)CN(C(=O)c1cccs1)C2 (stereo not given) | -11.2%
40 | O=C1NCCCCC1NS(=O)(=O)N1CCCCC1 (stereo not given) | 1.48%
41 | Cc1nnc(CN(C)C2CCCN(Cc3noc(C4CC4)n3)C2)o1 (stereo not given) | -2.51%
42 | COCC1CN(Cc2cnn(C)c2)Cc2nn(C)cc21 (stereo not given) | -82.8%
43 | NC(=O)CCCNC(=O)Cc1cccc(I)c1 | -3.71%
44 | Cc1cccc2[nH]c(C3CCCN(Cc4ccccc4C(=O)O)C3)nc12 (stereo not given) | 7.28%
45 | COc1ccc(C(C)n2ccnc2-c2cc3n(n2)CCCNC3)cc1F (stereo not given) | -3.06%
